According to ChEMBL document CHEMBL1649446, “Comparative antipneumococcal activities of sulopenem and other drugs” (2009):
Converted amounts (≈) assume the structure as drawn.

Columns and labels:
Format in all cases: functional
Streptococcus pneumoniae [1] = experiment: Antimicrobial activity against Streptococcus pneumoniae 1 by time-kill analysis
Outline: (§1)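 Time-kill in cation-adjusted Mueller-Hinton broth with 5% lysed horse blood; inocula 5 × 105 to 5 × 10^6 CFU/ml; drugs at MIC, 2× and 4× MIC; 35°C shaking water bath; viable counts at 0, 3, 6, 12 and 24 h. Bactericidal if ≥3 log10 CFU/ml (99.9%) reduction from original inoculum; 90% and 99% killing also scored.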

Streptococcus pneumoniae [2] = experiment: Antimicrobial activity against Streptococcus pneumoniae 4 by time-kill analysis
Outline: (§2)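 Time-kill in cation-adjusted Mueller-Hinton broth with 5% lysed horse blood; inocula 5 × 105 to 5 × 10^6 CFU/ml; drugs at MIC, 2× and 4× MIC; 35°C shaking water bath; viable counts at 0, 3, 6, 12, 24 h. Bactericidal = ≥3 log10 CFU/ml (99.9%) drop from original inoculum; 90%/99%/99.9% killing scored per strain.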

Streptococcus pneumoniae [3] = experiment: Antimicrobial activity against Streptococcus pneumoniae 5 by time-kill analysis; outline: as §1
Streptococcus pneumoniae [4] = experiment: Antimicrobial activity against Streptococcus pneumoniae 7 by time-kill analysis; outline: as §2
Streptococcus pneumoniae [5] = experiment: Antimicrobial activity against Streptococcus pneumoniae 11 by time-kill analysis; outline: as §2
Streptococcus pneumoniae [6] = experiment: Antimicrobial activity against Streptococcus pneumoniae isolate 24 by agar dilution method
Streptococcus pneumoniae [7] = experiment: Antimicrobial activity against Streptococcus pneumoniae isolate 37 by agar dilution method
Outline: (§3)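 Agar dilution MIC on Mueller-Hinton agar with 5% sheep blood, inocula 10^4 CFU/spot; amoxicillin-clavulanate combined 1:2; S. pneumoniae ATCC 49619 quality control each run.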

Streptococcus pneumoniae [8] = experiment: Antimicrobial activity against Streptococcus pneumoniae isolate 1055 by agar dilution method
Streptococcus pneumoniae [9] = experiment: Antimicrobial activity against Streptococcus pneumoniae isolate 1146 by agar dilution method; outline: as §3
Streptococcus pneumoniae [10] = experiment: Antimicrobial activity against Streptococcus pneumoniae isolate 1147 by agar dilution method; outline: as §3
Streptococcus pneumoniae [11] = experiment: Antimicrobial activity against Streptococcus pneumoniae isolate 1564 by agar dilution method
Streptococcus pneumoniae [12] = experiment: Antimicrobial activity against Streptococcus pneumoniae isolate 2688 by agar dilution method; outline: as §3
Streptococcus pneumoniae [13] = experiment: Antimicrobial activity against Streptococcus pneumoniae isolate 2880 by agar dilution method; outline: as §3
Streptococcus pneumoniae [14] = experiment: Antimicrobial activity against Streptococcus pneumoniae isolate 3681 by agar dilution method; outline: as §3
Streptococcus pneumoniae [15] = experiment: Antimicrobial activity against Streptococcus pneumoniae isolate 3791 by agar dilution method; outline: as §3
Streptococcus pneumoniae [16] = experiment: Antimicrobial activity against Streptococcus pneumoniae 2 by time-kill analysis; outline: as §2
Streptococcus pneumoniae [17] = experiment: Antimicrobial activity against Streptococcus pneumoniae 3 by time-kill analysis; outline: as §2
Streptococcus pneumoniae [18] = experiment: Antimicrobial activity against Streptococcus pneumoniae 6 by time-kill analysis; outline: as §2
Streptococcus pneumoniae [19] = experiment: Antimicrobial activity against Streptococcus pneumoniae 8 by time-kill analysis; outline: as §2
Streptococcus pneumoniae [20] = experiment: Antimicrobial activity against Streptococcus pneumoniae 9 by time-kill analysis; outline: as §1
Streptococcus pneumoniae [21] = experiment: Antimicrobial activity against Streptococcus pneumoniae 10 by time-kill analysis; outline: as §2
Streptococcus pneumoniae [22] = experiment: Antimicrobial activity against Streptococcus pneumoniae 12 by time-kill analysis; outline: as §2
Streptococcus pneumoniae [23] = experiment: Antimicrobial activity against penicillin-susceptible Streptococcus pneumoniae by agar dilution method
Streptococcus pneumoniae [24] = experiment: Antimicrobial activity against penicillin-intermediate Streptococcus pneumoniae by agar dilution method
Streptococcus pneumoniae [25] = experiment: Antimicrobial activity against penicillin-resistant Streptococcus pneumoniae by agar dilution method; outline: as §3
Streptococcus pneumoniae [26] = experiment: Antimicrobial activity against Streptococcus pneumoniae 19A by agar dilution method; outline: as §3
Streptococcus pneumoniae [27] = experiment: Antimicrobial activity against Streptococcus pneumoniae isolate 33 by agar dilution method; outline: as §3
Streptococcus pneumoniae [28] = experiment: Antimicrobial activity against Streptococcus pneumoniae isolate 1384 by agar dilution method; outline: as §3
Streptococcus pneumoniae [29] = experiment: Antimicrobial activity against Streptococcus pneumoniae isolate 1394 by agar dilution method
Streptococcus pneumoniae [30] = experiment: Antimicrobial activity against Streptococcus pneumoniae isolate 1397 by agar dilution method; outline: as §3
Streptococcus pneumoniae [31] = experiment: Antimicrobial activity against Streptococcus pneumoniae isolate 1424 by agar dilution method; outline: as §3
Streptococcus pneumoniae [32] = experiment: Antimicrobial activity against Streptococcus pneumoniae isolate 2617 by agar dilution method; outline: as §3
Streptococcus pneumoniae [33] = experiment: Antimicrobial activity against Streptococcus pneumoniae isolate 2686 by agar dilution method; outline: as §3
Streptococcus pneumoniae [34] = experiment: Antimicrobial activity against Streptococcus pneumoniae isolate 2874 by agar dilution method; outline: as §3
Streptococcus pneumoniae [35] = experiment: Antimicrobial activity against Streptococcus pneumoniae isolate 3260 by agar dilution method
Streptococcus pneumoniae [36] = experiment: Antimicrobial activity against Streptococcus pneumoniae isolate 3263 by agar dilution method
Streptococcus pneumoniae [37] = experiment: Antimicrobial activity against Streptococcus pneumoniae isolate 3275 by agar dilution method; outline: as §3
Streptococcus pneumoniae [38] = experiment: Antimicrobial activity against Streptococcus pneumoniae isolate 3282 by agar dilution method
Streptococcus pneumoniae [39] = experiment: Antimicrobial activity against Streptococcus pneumoniae isolate 3346 by agar dilution method
Streptococcus pneumoniae [40] = experiment: Antimicrobial activity against Streptococcus pneumoniae isolate 3374 by agar dilution method; outline: as §3
Streptococcus pneumoniae [41] = experiment: Antimicrobial activity against Streptococcus pneumoniae isolate 3412 by agar dilution method; outline: as §3
Streptococcus pneumoniae [42] = experiment: Antimicrobial activity against Streptococcus pneumoniae isolate 3455 by agar dilution method
Streptococcus pneumoniae [43] = experiment: Antimicrobial activity against Streptococcus pneumoniae isolate 3458 by agar dilution method
Streptococcus pneumoniae [44] = experiment: Antimicrobial activity against Streptococcus pneumoniae isolate 3481 by agar dilution method; outline: as §3
Streptococcus pneumoniae [45] = experiment: Antimicrobial activity against Streptococcus pneumoniae isolate 3587 by agar dilution method
Streptococcus pneumoniae [46] = experiment: Antimicrobial activity against Streptococcus pneumoniae isolate 4747 by agar dilution method; outline: as §3
Streptococcus pneumoniae [47] = experiment: Antimicrobial activity against Streptococcus pneumoniae isolate 4755 by agar dilution method; outline: as §3

O=C(O)c1cn(C2CC2)c2cc(N3CCNCC3)c(F)cc2c1=O [CIPROFLOXACIN]
MIC (Streptococcus pneumoniae [1]): > 32 µg/mL | MIC (Streptococcus pneumoniae [2]): 16 µg/mL (≈ 48.3 µM) | MIC (Streptococcus pneumoniae [3]): 1 µg/mL (≈ 3.02 µM) | MIC (Streptococcus pneumoniae [4]): 1 µg/mL (≈ 3.02 µM) | MIC (Streptococcus pneumoniae [5]): 1 µg/mL (≈ 3.02 µM) | MIC (Streptococcus pneumoniae [6]): 1 µg/mL (≈ 3.02 µM) | MIC (Streptococcus pneumoniae [7]): 1 µg/mL (≈ 3.02 µM) | MIC (Streptococcus pneumoniae [8]): 32 µg/mL (≈ 96.6 µM) | MIC (Streptococcus pneumoniae [9]): 32 µg/mL (≈ 96.6 µM) | MIC (Streptococcus pneumoniae [10]): 32 µg/mL (≈ 96.6 µM) | MIC (Streptococcus pneumoniae [11]): 1 µg/mL (≈ 3.02 µM) | MIC (Streptococcus pneumoniae [12]): 1 µg/mL (≈ 3.02 µM) | MIC (Streptococcus pneumoniae [13]): 1 µg/mL (≈ 3.02 µM) | MIC (Streptococcus pneumoniae [14]): 1 µg/mL (≈ 3.02 µM) | MIC (Streptococcus pneumoniae [15]): 1 µg/mL (≈ 3.02 µM)

CC[C@H]1OC(=O)[C@H](C)C(=O)[C@H](C)[C@@H](O[C@@H]2O[C@H](C)C[C@H](N(C)C)[C@H]2O)[C@](C)(OC)C[C@@H](C)C(=O)[C@H](C)[C@H]2N(CCCCn3cnc(-c4cccnc4)c3)C(=O)O[C@]12C [TELITHROMYCIN]
MIC (Streptococcus pneumoniae [1]): 0.03 µg/mL (≈ 0.0369 µM) | MIC (Streptococcus pneumoniae [16]): 0.008 µg/mL (≈ 0.00985 µM) | MIC (Streptococcus pneumoniae [17]): 0.12 µg/mL (≈ 0.148 µM) | MIC (Streptococcus pneumoniae [2]): 0.008 µg/mL (≈ 0.00985 µM) | MIC (Streptococcus pneumoniae [3]): 0.12 µg/mL (≈ 0.148 µM) | MIC (Streptococcus pneumoniae [18]): 0.004 µg/mL (≈ 0.00493 µM) | MIC (Streptococcus pneumoniae [4]): 0.06 µg/mL (≈ 0.0739 µM) | MIC (Streptococcus pneumoniae [19]): 0.12 µg/mL (≈ 0.148 µM) | MIC (Streptococcus pneumoniae [20]): 0.008 µg/mL (≈ 0.00985 µM) | MIC (Streptococcus pneumoniae [21]): 0.008 µg/mL (≈ 0.00985 µM) | MIC (Streptococcus pneumoniae [5]): 0.03 µg/mL (≈ 0.0369 µM) | MIC (Streptococcus pneumoniae [22]): 0.016 µg/mL (≈ 0.0197 µM)

CC[C@H]1OC(=O)[C@H](C)[C@@H](O[C@H]2C[C@@](C)(OC)[C@@H](O)[C@H](C)O2)[C@H](C)[C@@H](O[C@@H]2O[C@H](C)C[C@H](N(C)C)[C@H]2O)[C@](C)(OC)C[C@@H](C)C(=O)[C@H](C)[C@@H](O)[C@]1(C)O [CLARITHROMYCIN]
MIC50 (Streptococcus pneumoniae [23]): 0.5 µg/mL (≈ 0.668 µM) | MIC90 (Streptococcus pneumoniae [23]): > 64 µg/mL | MIC50 (Streptococcus pneumoniae [24]): 1 µg/mL (≈ 1.34 µM) | MIC90 (Streptococcus pneumoniae [24]): > 64 µg/mL | MIC50 (Streptococcus pneumoniae [25]): 0.06 µg/mL (≈ 0.0802 µM) | MIC50 (Streptococcus pneumoniae [26]): > 64 µg/mL | MIC90 (Streptococcus pneumoniae [26]): > 64 µg/mL | MIC (Streptococcus pneumoniae [6]): > 64 µg/mL | MIC (Streptococcus pneumoniae [27]): 0.03 µg/mL (≈ 0.0401 µM) | MIC (Streptococcus pneumoniae [7]): > 64 µg/mL | MIC (Streptococcus pneumoniae [8]): 32 µg/mL (≈ 42.8 µM) | MIC (Streptococcus pneumoniae [9]): 2 µg/mL (≈ 2.67 µM) | MIC (Streptococcus pneumoniae [10]): 1 µg/mL (≈ 1.34 µM) | MIC (Streptococcus pneumoniae [28]): 64 µg/mL (≈ 85.6 µM) | MIC (Streptococcus pneumoniae [29]): 64 µg/mL (≈ 85.6 µM) | MIC (Streptococcus pneumoniae [30]): 64 µg/mL (≈ 85.6 µM) | MIC (Streptococcus pneumoniae [31]): 16 µg/mL (≈ 21.4 µM) | MIC (Streptococcus pneumoniae [11]): 32 µg/mL (≈ 42.8 µM) | MIC (Streptococcus pneumoniae [32]): 0.03 µg/mL (≈ 0.0401 µM) | MIC (Streptococcus pneumoniae [33]): 16 µg/mL (≈ 21.4 µM) | MIC (Streptococcus pneumoniae [12]): 32 µg/mL (≈ 42.8 µM) | MIC (Streptococcus pneumoniae [34]): 32 µg/mL (≈ 42.8 µM) | MIC (Streptococcus pneumoniae [13]): 8 µg/mL (≈ 10.7 µM) | MIC (Streptococcus pneumoniae [35]): > 64 µg/mL | MIC (Streptococcus pneumoniae [36]): > 64 µg/mL | MIC (Streptococcus pneumoniae [37]): > 64 µg/mL | MIC (Streptococcus pneumoniae [38]): > 64 µg/mL | MIC (Streptococcus pneumoniae [39]): > 64 µg/mL | MIC (Streptococcus pneumoniae [40]): 32 µg/mL (≈ 42.8 µM) | MIC (Streptococcus pneumoniae [41]): 32 µg/mL (≈ 42.8 µM) | MIC (Streptococcus pneumoniae [42]): > 64 µg/mL | MIC (Streptococcus pneumoniae [43]): > 64 µg/mL | MIC (Streptococcus pneumoniae [44]): > 64 µg/mL | MIC (Streptococcus pneumoniae [45]): > 64 µg/mL | MIC (Streptococcus pneumoniae [14]): 0.03 µg/mL (≈ 0.0401 µM) | MIC (Streptococcus pneumoniae [15]): 32 µg/mL (≈ 42.8 µM) | MIC (Streptococcus pneumoniae [46]): 64 µg/mL (≈ 85.6 µM) | MIC (Streptococcus pneumoniae [47]): > 64 µg/mL

C[C@@H](O)[C@H]1C(=O)N2C(C(=O)O)=C(S[C@@H]3CN[C@H](C(=O)Nc4cccc(C(=O)O)c4)C3)[C@H](C)[C@H]12 [ERTAPENEM]
MIC (Streptococcus pneumoniae [1]): 0.03 µg/mL (≈ 0.0631 µM) | MIC (Streptococcus pneumoniae [16]): 0.03 µg/mL (≈ 0.0631 µM) | MIC (Streptococcus pneumoniae [17]): 0.25 µg/mL (≈ 0.526 µM) | MIC (Streptococcus pneumoniae [2]): 1 µg/mL (≈ 2.1 µM) | MIC (Streptococcus pneumoniae [3]): 4 µg/mL (≈ 8.41 µM) | MIC (Streptococcus pneumoniae [18]): 0.12 µg/mL (≈ 0.252 µM) | MIC (Streptococcus pneumoniae [4]): 2 µg/mL (≈ 4.21 µM) | MIC (Streptococcus pneumoniae [19]): 1 µg/mL (≈ 2.1 µM) | MIC (Streptococcus pneumoniae [20]): 0.12 µg/mL (≈ 0.252 µM) | MIC (Streptococcus pneumoniae [21]): 0.12 µg/mL (≈ 0.252 µM) | MIC (Streptococcus pneumoniae [5]): 2 µg/mL (≈ 4.21 µM) | MIC (Streptococcus pneumoniae [22]): 0.5 µg/mL (≈ 1.05 µM)
